Results published in ChEMBL document CHEMBL1125163, “Evolution of a series of peptidoleukotriene antagonists: synthesis and structure-activity relationships of 1,6-disubstituted indoles and indazoles” (J Med Chem, 1990).
The source made the active and inactive calls. No cut-off for these calls is given here.

Tested on: not listed separately
Test: pKB value of the compound
Conditions: not given
How it was run: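 Guinea pig tracheal strips at 37 °C in Krebs buffer. Cumulative LTE4 concentration-response curves were built in log increments, with responses expressed as % of the maximum to 30 µM carbachol. Antagonist was incubated 30 min before the curve, with vehicle on paired controls. EC50 came from linear regression. KB = [antagonist]/(dose ratio − 1) by the Furchgott method. One curve per tissue.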

| SMILES | pKB |
| --- | --- |
| CCCCCCOc1ccc(COc2ccccc2C(=O)O)cc1 | 5.1 |
| CCCc1c(OCc2ccc(C(=O)O)cc2OC)ccc(C(C)=O)c1O | 6.4 |

Organism: Cavia porcellus
Test: (§1) Percent inhibition of the BaCl2 - induced contraction of guinea pig tracheal spirals at concentration of 100 uM; Not significant
Type: functional, organism-based
Conditions: Trachea
How it was run: (§2)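 Guinea pig tracheal strips contracted with barium chloride. Compound was tested at 100 µM, and the read-out is percent inhibition of the BaCl2-induced contraction.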

| SMILES | inhibition |
| --- | --- |
| CCCCC(CC)C(=O)Nc1ccc2cnn(Cc3ccc(C(=O)O)cc3OC)c2c1 (stereo unspecified) | inactive |

Organism: Cavia porcellus
Test: Percent inhibition of the BaCl2 - induced contraction of guinea pig tracheal spirals at concentration of 100 uM
Type: functional
Conditions: Trachea
How it was run: as §2

| SMILES | inhibition at 100 µM [%] |
| --- | --- |
| CCCCOC(=O)Nc1ccc2cnn(Cc3ccc(C(=O)O)cc3OC)c2c1 | 41 |
| COc1cc(C(=O)O)ccc1Cn1ncc2ccc(NC(=O)OC3CCCC3)cc21 | 44 |

Organism: Cavia porcellus
Test: as §1
Type: functional
Conditions: Trachea
How it was run: as §2

| SMILES | inhibition |
| --- | --- |
| CCC(C(=O)Nc1ccc2cnn(Cc3ccc(C(=O)O)cc3OC)c2c1)c1ccccc1 (stereo unspecified) | inactive |

Organism: Cavia porcellus
Test: Percent inhibition of the LTE4- induced contraction of guinea pig tracheal spirals at concentration of 10 uM; Not significant
Type: functional, organism-based
Conditions: Trachea
How it was run: (§3)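 Guinea pig trachea cut into spiral strips, each trachea split into paired sections. Tissue bath at 37 °C in modified Krebs buffer gassed with 95% O2/5% CO2, 2 g resting tension, 60 min stabilization. After reproducible responses to 10 nM LTE4, compound was added for 10 min, then LTE4 challenge repeated. Percent inhibition is the 2nd vs 3rd response, adjusted by subtracting the vehicle-treated paired section. Paired t test, p < 0.05.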

| SMILES | inhibition |
| --- | --- |
| CCCCCC(=O)Nc1cccc2cnn(Cc3ccc(C(=O)O)cc3OC)c12 | inactive |

Organism: Cavia porcellus
Test: Percent inhibition of the LTE4- induced contraction of guinea pig tracheal spirals at the concentration of 0.33 uM
Type: functional
Conditions: Trachea
How it was run: as §3

| SMILES | inhibition at 0.33 µM [%] |
| --- | --- |
| CCC(C(=O)Nc1ccc2cnn(Cc3ccc(C(=O)O)cc3OC)c2c1)c1ccccc1 (stereo unspecified) | 30 |
| CCCCOC(=O)Nc1ccc2cnn(Cc3ccc(C(=O)O)cc3OC)c2c1 | 56 |
| COc1cc(C(=O)O)ccc1Cn1ccc2ccc(NC(=O)OC(C)C)cc21 | 24 |
| CCC(C(=O)Nc1ccc2ccn(Cc3ccc(C(=O)O)cc3OC)c2c1)C1CCCCC1 (stereo unspecified) | 18 |
| CCC(CC)OC(=O)Nc1ccc2ccn(Cc3ccc(C(=O)O)cc3OC)c2c1 | 31 |
| CCCCC(CC)C(=O)Nc1ccc2cnn(Cc3ccc(C(=O)O)cc3OC)c2c1 (stereo unspecified) | 56 |
| COc1cc(C(=O)O)ccc1Cn1ccc2ccc(NC(=O)CC3CCCCC3)cc21 | 53 |

Tested on: Cavia porcellus
Test: Percent protection was determined from the time delay to the onset of dyspnea compared to that of control guinea pig at a concentration of 126 uM/kg
Type: functional
Conditions: not given
How it was run: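 Conscious guinea pigs were pretreated ip with indomethacin (10 mg/kg) and propranolol (5 mg/kg). Compound was given orally in poly(ethylene glycol) 60 min before challenge with aerosolized 60 µM LTD4 for up to 5 min. End point was labored abdominal breathing, scored blind. % protection = (drug time − mean control time)/(max aerosol time − mean control time) × 100, with at least two vehicle animals per run.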

| SMILES | Protection [%] |
| --- | --- |
| CCCCOC(=O)Nc1ccc2cnn(Cc3ccc(C(=O)O)cc3OC)c2c1 | 33 |

Organism: Cavia porcellus
Test: Percent inhibition of the LTE4- induced contraction of guinea pig tracheal spirals at the concentration of 1.0 uM
Type: functional
Conditions: Trachea
How it was run: as §3

| SMILES | inhibition at 1 µM [%] |
| --- | --- |
| CCCC(C(=O)Nc1ccc2ccn(Cc3ccc(C(=O)O)cc3OC)c2c1)C1CCCC1 (stereo unspecified) | 62 |
| COc1cc(C(=O)O)ccc1Cn1ccc2ccc(NC(=O)C(c3ccccc3)C3CCCC3)cc21 (stereo unspecified) | 27 |
| COc1cc(C(=O)O)ccc1Cn1ccc2ccc(NC(=O)OC3CC=CCC3)cc21 (stereo unspecified) | 47 |
| CCCCCCOC(=O)Nc1ccc2ccn(Cc3ccc(C(=O)O)cc3OC)c2c1 | 30 |

Organism: Cavia porcellus
Test: Percent inhibition of the LTE4- induced contraction of guinea pig tracheal spirals at the concentration of 1.0 uM; Not significant
Type: functional
Conditions: Trachea
How it was run: as §3

| SMILES | inhibition |
| --- | --- |
| COc1cc(C(=O)O)ccc1Cn1ccc2ccc(NC(=O)OC3CCCCC3)cc21 | inactive |

Organism: Cavia porcellus
Test: Percent inhibition of the LTE4- induced contraction of guinea pig tracheal spirals at the concentration of 3.3 uM
Type: functional
Conditions: Trachea
How it was run: as §3

| SMILES | inhibition at 3.3 µM [%] |
| --- | --- |
| COc1cc(C(=O)O)ccc1Cn1ccc2ccc(NC(=O)C(OC)c3ccccc3)cc21 (stereo unspecified) | 52 |
| COc1cc(C(=O)O)ccc1Cn1ccc2ccc(NC(=O)NC(C)(C)C)cc21 | 24 |
| COc1cc(C(=O)O)ccc1Cn1ccc2ccc(NC(=O)NC3CCCCC3)cc21 | 34 |
| COc1cc(C(=O)O)ccc1Cn1ccc2ccc(NC(=O)C(C)(C)c3ccccc3)cc21 | 23 |
| COc1cc(C(=O)O)ccc1Cn1ccc2ccc(NC(=O)OC3CCOC3)cc21 (stereo unspecified) | 70 |
| COc1cc(C(=O)O)ccc1Cn1ccc2ccc(NC(=O)OC(C)(C)C)cc21 | 10 |
| COc1cc(C(=O)O)ccc1Cn1ccc2ccc(NC(=O)C(C)c3ccccc3)cc21 (stereo unspecified) | 59 |
| COc1cc(C(=O)O)ccc1Cn1ccc2ccc(NC(=O)C(c3ccccc3)c3ccccc3)cc21 | 38 |
| CCCCCCNC(=O)Nc1ccc2ccn(Cc3ccc(C(=O)O)cc3OC)c2c1 | 51 |

Organism: Cavia porcellus
Test: Percent inhibition of the LTE4- induced contraction of guinea pig tracheal spirals at the concentration of 5 uM
Type: functional
Conditions: Trachea
How it was run: as §3

| SMILES | inhibition at 5 µM [%] |
| --- | --- |
| C/C=C/C=C/C(=O)Nc1ccc2ccn(Cc3ccc(C(=O)O)cc3OC)c2c1 | 28 |
| CCCCCCOc1ccc(COc2ccccc2C(=O)O)cc1 | 40 |
| CCCCCCCC(=O)Nc1ccc2ccn(Cc3ccc(C(=O)O)cc3OC)c2c1 | 53 |
| COc1cc(C(=O)O)ccc1Cn1ccc2ccc(NC(=O)Cc3ccccc3)cc21 | 71 |
| CCCC(=O)Nc1ccc2ccn(Cc3ccc(C(=O)O)cc3OC)c2c1 | 42 |

Organism: Cavia porcellus
Test: Percent inhibition of the LTE4- induced contraction of guinea pig tracheal spirals at the concentration of 5 uM; Not significant
Type: functional
Conditions: Trachea
How it was run: as §3

| SMILES | inhibition |
| --- | --- |
| CCCCCCCCCCCC(=O)Nc1ccc2ccn(Cc3ccc(C(=O)O)cc3OC)c2c1 | inactive |

Tested on: not listed separately
Test: Selectivity ratio of the compound
Type: functional
Conditions: not given

| SMILES | Selectivity ratio |
| --- | --- |
| CCCCCCOc1ccc(COc2ccccc2C(=O)O)cc1 | 10 |
| CCCc1c(OCc2ccc(C(=O)O)cc2OC)ccc(C(C)=O)c1O | 50 |

Organism: Cavia porcellus
Test: Percent inhibition of the LTE4- induced contraction of guinea pig tracheal spirals at the concentration of 0 uM; Not significant
Type: functional
Conditions: Trachea
How it was run: as §3

| SMILES | inhibition |
| --- | --- |
| COc1cc(C(=O)O)ccc1Cn1ccc2ccc(NC(C)=O)cc21 | inactive |

Organism: Cavia porcellus
Test: Percent inhibition of the LTE4- induced contraction of guinea pig tracheal spirals at the concentration of 0.1 uM
Type: functional
Conditions: Trachea
How it was run: as §3

| SMILES | inhibition at 0.1 µM [%] |
| --- | --- |
| COc1cc(C(=O)O)ccc1Cn1ncc2ccc(NC(=O)OC3CCCC3)cc21 | 65 |
| COc1cc(C(=O)O)ccc1Cn1ccc2ccc(NC(=O)CC3CCCC3)cc21 | 34 |
| COc1cc(C(=O)O)ccc1Cn1ccc2ccc(NC(=O)OC3CCC3)cc21 | 27 |
| COc1cc(C(=O)O)ccc1Cn1ncc2ccc(NC(=O)CC3CCCC3)cc21 | 83 |

Organism: Cavia porcellus
Test: Percent inhibition of the LTE4- induced contraction of guinea pig tracheal spirals at the concentration of 1 uM
Type: functional
Conditions: Trachea
How it was run: as §3

| SMILES | inhibition at 1 µM [%] |
| --- | --- |
| COc1cc(C(=O)O)ccc1Cn1ccc2ccc(NC(=O)NC3CCCC3)cc21 | 73 |
| COc1cc(C(=O)O)ccc1Cn1ccc2ccc(NC(=O)C3CCCC3)cc21 | 58 |
| CCCc1c(OCc2ccc(C(=O)O)cc2OC)ccc(C(C)=O)c1O | 38 |
| CCCCC(CC)C(=O)Nc1ccc2ccn(Cc3ccc(C(=O)O)cc3OC)c2c1 (stereo unspecified) | 59 |
| CCCCNC(=O)Nc1ccc2ccn(Cc3ccc(C(=O)O)cc3OC)c2c1 | 39 |
| CCC(C(=O)Nc1ccc2ccn(Cc3ccc(C(=O)O)cc3OC)c2c1)c1ccccc1 (stereo unspecified) | 65 |

Tested on: Cysteinyl leukotriene receptor (Cavia porcellus)
Test: Inhibition of the LTE4- induced contraction of guinea pig tracheal spirals at 10 uM.
Conditions: Trachea

| SMILES | inhibition [%] |
| --- | --- |
| CCCCCC(=O)Nc1ccc2cnn(Cc3ccc(C(=O)O)cc3)c2c1 | 62 |
| CCCCC(C(=O)Nc1ccc2ccn(Cc3ccc(C(=O)O)cc3OC)c2c1)c1ccccc1 (stereo unspecified) | 34 |
| CCC(C(=O)Nc1ccc2cn(Cc3ccc(C(=O)O)cc3OC)nc2c1)c1ccccc1 (stereo unspecified) | 22 |
| COc1cc(C(=O)O)ccc1Cn1ccc2ccc(NC(=O)Cc3ccc(C)cc3)cc21 | 29 |
| COc1cc(C(=O)O)ccc1Cn1ccc2ccc(NC(=O)Cc3ccc(C(F)(F)F)cc3)cc21 | 13 |
| CCCCCC(=O)Nc1ccc2nn(Cc3ccccc3C(=O)O)cc2c1 | 13 |
| CCN(CC)C(=O)Nc1ccc2ccn(Cc3ccc(C(=O)O)cc3OC)c2c1 | 19 |
| CCCCCCNc1ccc2ccn(Cc3ccc(C(=O)O)cc3OC)c2c1 | 52 |
| C#CCCC(=O)Nc1ccc2ccn(Cc3ccc(C(=O)O)cc3OC)c2c1 | 47 |
| COc1cc(C(=O)O)ccc1Cn1ccc2ccc(NC(=O)c3ccccc3)cc21 | 14 |
| COc1cc(C(=O)O)ccc1Cn1ccc2ccc(NC(=O)Nc3ccccc3C(F)(F)F)cc21 | 42 |
| COc1cc(C(=O)O)ccc1Cn1ccc2ccc(NC(=O)CCCc3ccccc3)cc21 | 73 |
| CCCC/N=C(\S)Nc1ccc2ccn(Cc3ccc(C(=O)O)cc3OC)c2c1 | 18 |
| COc1cc(C(=O)O)ccc1Cn1ccc2ccc(NC(=O)Cc3ccc(Cl)cc3)cc21 | 44 |
| COc1cc(C(=O)O)ccc1Cn1ccc2ccc(NC(=O)NCc3ccccc3)cc21 | 57 |
| CCCCOC(=O)Nc1ccc2cn(Cc3ccc(C(=O)O)cc3OC)nc2c1 | 50 |
| COc1cc(C(=O)O)ccc1Cn1ccc2ccc(NC(=O)CCc3ccccc3)cc21 | 62 |
| COc1cc(C(=O)O)ccc1Cn1ccc2ccc(NC(=O)Cc3cccs3)cc21 | 77 |
| COc1cc(C(=O)O)ccc1Cn1ccc2ccc(NC(=O)C(F)(F)C(F)(F)C(F)(F)F)cc21 | 40 |
| CCCCCC(=O)Nc1cccc2c1ccn2Cc1ccc(C(=O)O)cc1OC | 29 |

Tested on: Cysteinyl leukotriene receptor (Cavia porcellus)
Test: Inhibition of the LTE4- induced contraction of guinea pig tracheal spirals at 10 uM; Not significant.
Conditions: Trachea

| SMILES | inhibition |
| --- | --- |
| CCCCCC(=O)Nc1ccc2c(cnn2Cc2ccccc2C(=O)O)c1 | inactive |
| COc1cc(C(=O)O)ccc1Cn1ccc2ccc(NC(=O)CCCCCCC(=O)O)cc21 | inactive |
| CCCCCC(=O)Nc1ccc2cnn(Cc3ccccc3C(=O)O)c2c1 | inactive |
| COc1cc(C(=O)O)ccc1Cn1ccc2ccc(NC(=O)CCCCCNC(C)=O)cc21 | inactive |
| COc1cc(C(=O)O)ccc1Cn1ccc2ccc(NC(=O)Cc3ccc4ccccc4c3)cc21 | inactive |
| COc1cc(C(=O)O)ccc1Cn1ccc2ccc(NC(=O)Cc3ccc(-c4ccccc4)cc3)cc21 | inactive |
| COc1cc(C(=O)O)ccc1Cn1ccc2ccc(NC(=O)Cc3ccc(OC)c(OC)c3)cc21 | inactive |
| CCCCCC(=O)Nc1ccc2cn(Cc3ccc(C(=O)O)cc3)nc2c1 | inactive |
| CCCCCC(=O)Nc1ccc2nn(Cc3ccc(C(=O)O)cc3)cc2c1 | inactive |
| CCCCCCCCCC(=O)Nc1ccc2ccn(Cc3ccc(C(=O)O)cc3OC)c2c1 | inactive |
| COc1cc(C(=O)O)ccc1Cn1ccc2ccc(NC(=O)Nc3ccccc3)cc21 | inactive |
| COc1cc(C(=O)O)ccc1Cn1ccc2ccc(NC(=O)CCCC(C)=O)cc21 | inactive |
| COc1cc(C(=O)O)ccc1Cn1ccc2ccc(NS(=O)(=O)Cc3ccccc3)cc21 | inactive |
| COC(=O)Nc1ccc2ccn(Cc3ccc(C(=O)O)cc3OC)c2c1 | inactive |
| CCCCN(C)C(=O)Nc1ccc2ccn(Cc3ccc(C(=O)O)cc3OC)c2c1 | inactive |
| CCCCCC(=O)N(C)c1ccc2ccn(Cc3ccc(C(=O)O)cc3OC)c2c1 | inactive |
| CCCCCC(=O)Nc1ccc2cn(Cc3ccccc3C(=O)O)nc2c1 | inactive |
| CCCCCC(=O)Nc1ccc2c(cnn2Cc2ccc(C(=O)O)cc2)c1 | inactive |
